This is an account of results in the array DNA melting data of Ke et al. (doi:10.1101/2024.01.08.574731).

The nature of data set [1]: melting temperature; fluorescence melt of hairpins on a sequencing array, two-state fit, raised by 9.35 °C to match UV melts. The settings on record: sodium 0.088 M. An outline of the steps:
(§1)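 Two-state fits, bootstrapped, provided melting temperature and folding enthalpy from Cy3 fluorescence normalised to pre-quench Cy3 and to control constructs. Library hairpins with annealed Cy3 and quencher oligos were imaged on a sequenced MiSeq flow cell in 50 mM Na-HEPES pH 8.0, 25 mM NaCl, at 2.5 °C intervals up to 60 °C. Four replicates were combined with inverse-variance weighting. A 9.35 °C upward shift was applied to fitted temperatures to match UV melts.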

A short description of data set [2]: folding enthalpy; higher = less favourable; fluorescence melt of hairpins on a sequencing array, two-state fit. The settings on record: sodium 0.088 M. An outline of the steps: as §1

Turning to GATCAGGGGCTGATC ((((((...)))))), the Tm in data set [1] is 47.5 °C. For the same sequence, the folding enthalpy in data set [2] was -27.4 kcal/mol.
For GATCAGGGTCTGATC ((((((...)))))), in that order: 49.7 °C and -24.1 kcal/mol.
For the sequence GATCAGGTTACTGATC ((((((....)))))), the Tm in data set [1] turned out to be 57.6 °C. In data set [2], the folding enthalpy is -38.2 kcal/mol.
For GATCAGGTTCTGATC ((((((...)))))), the Tm in data set [1] was found to be 50.5 °C. In data set [2], the folding enthalpy is -34.1 kcal/mol.
Consider GATCAGGTTGCTGATC ((((((....)))))), for which the Tm in data set [1] turned out to be 51.2 °C. The folding enthalpy in data set [2] was -46.3 kcal/mol.
For GATCAGTAAGCTGATC ((((((....)))))), in that order: 52.3 °C and -41.3 kcal/mol.
For GATCAGTACGCTGATC ((((((....)))))), in that order: 53.8 °C and -44.1 kcal/mol.
As for GATCAGTAGCCTGATC ((((((....)))))), the Tm in data set [1] is 49.6 °C. The folding enthalpy in data set [2] was -31.4 kcal/mol.
Taken in the same sequence, the figures for GATCAGTCCCCTGATC ((((((....)))))) were 49.3 °C and -35.7 kcal/mol.
Taken in the same sequence, the figures for GATCAGTCCGCTGATC ((((((....)))))) were 53.1 °C and -53.2 kcal/mol.
Taken in the same sequence, the figures for GATCAGTCGCCTGATC ((((((....)))))) were 51.5 °C and -57.2 kcal/mol.
As to GATCAGTCGCTGATC ((((((...)))))), the Tm in data set [1] was determined as 49.8 °C. In addition, the folding enthalpy in data set [2] is -29.6 kcal/mol.
For GATCAGTGGACTGATC ((((((....)))))), the Tm in data set [1] is 51.8 °C. Moreover, the folding enthalpy in data set [2] was -37 kcal/mol.
Taken in the same sequence, the figures for GATCAGTTACTGATC ((((((...)))))) were 51.4 °C and -41.7 kcal/mol.
For GATCAGTTTTCTGATC ((((((....)))))), in that order: 52.3 °C and -30.5 kcal/mol.
Regarding GATCATAAGGATGATC ((((((....)))))), the Tm in data set [1] is 45.3 °C. For the same sequence, the folding enthalpy in data set [2] is -32.5 kcal/mol.
Take GATCATAATATGATC ((((((...)))))): in data set [1], the Tm came to 46.3 °C. Also, the folding enthalpy in data set [2] was -30.7 kcal/mol.
For GATCATAATGATGATC ((((((....)))))), in that order: 45.6 °C and -29.9 kcal/mol.
As to GATCATACAAATGATC ((((((....)))))), the Tm in data set [1] came out at 44.6 °C. In data set [2], the folding enthalpy was -33.6 kcal/mol.
Taken in the same sequence, the figures for GATCATACAATGATC ((((((...)))))) were 48.4 °C and -39.5 kcal/mol.
GATCATACCATGATC ((((((...)))))): the Tm in data set [1] came to 48.9 °C. The folding enthalpy in data set [2] was -40.3 kcal/mol.
Taken in the same sequence, the figures for GATCATACCGATGATC ((((((....)))))) were 46.9 °C and -35.7 kcal/mol.
Consider GATCATACCTATGATC ((((((....)))))), for which, in data set [1], the Tm was determined as 48.6 °C. Moreover, the folding enthalpy in data set [2] is -41.5 kcal/mol.
For GATCATACGCATGATC ((((((....)))))), in that order: 48 °C and -37 kcal/mol.
Taken in the same sequence, the figures for GATCATACTATGATC ((((((...)))))) were 48.1 °C and -35.7 kcal/mol.
As for GATCATACTCATGATC ((((((....)))))), the Tm in data set [1] was 46.7 °C. In addition, the folding enthalpy in data set [2] is -34 kcal/mol.
Regarding GATCATAGACATGATC ((((((....)))))), in data set [1], the Tm was 45.7 °C. Moreover, the folding enthalpy in data set [2] is -34.4 kcal/mol.
Regarding GATCATAGCTATGATC ((((((....)))))), in data set [1], the Tm stood at 50.7 °C. In addition, the folding enthalpy in data set [2] is -47.4 kcal/mol.
Turning to GATCATAGGGATGATC ((((((....)))))), in data set [1], the Tm turned out to be 47.3 °C. In data set [2], the folding enthalpy was -34.1 kcal/mol.
On to GATCATATAAATGATC ((((((....)))))), for which, in data set [1], the Tm is 43.7 °C. Moreover, the folding enthalpy in data set [2] is -29.9 kcal/mol.
As to GATCATATGATGATC ((((((...)))))), the Tm in data set [1] came out at 48.1 °C. The folding enthalpy in data set [2] is -31.3 kcal/mol.
Consider GATCATATGCATGATC ((((((....)))))), for which the Tm in data set [1] turned out to be 48.2 °C. In addition, the folding enthalpy in data set [2] was -40.4 kcal/mol.
Taken in the same sequence, the figures for GATCATATTATGATC ((((((...)))))) were 48.6 °C and -35.9 kcal/mol.
Taken in the same sequence, the figures for GATCATATTGATGATC ((((((....)))))) were 47.3 °C and -31.9 kcal/mol.
GATCATCAAAATGATC ((((((....)))))): the Tm in data set [1] came out at 45 °C. The folding enthalpy in data set [2] is -33.3 kcal/mol.
Take GATCATCAACATGATC ((((((....)))))): the Tm in data set [1] was 42.6 °C. Further, the folding enthalpy in data set [2] is -28.6 kcal/mol.
For GATCATCCAAATGATC ((((((....)))))), in that order: 46.3 °C and -36.9 kcal/mol.
As to GATCATCCGAATGATC ((((((....)))))), the Tm in data set [1] is 47.2 °C. Further, the folding enthalpy in data set [2] is -30.3 kcal/mol.
For GATCATCGAAATGATC ((((((....)))))), in that order: 44.2 °C and -29 kcal/mol.
In the case of GATCATCGCGATGATC ((((((....)))))), the Tm in data set [1] came out at 59.7 °C. In addition, the folding enthalpy in data set [2] is -48.5 kcal/mol.
On to GATCATCGGATGATC ((((((...)))))), for which, in data set [1], the Tm is 45.9 °C. Further, in data set [2], the folding enthalpy is -36.9 kcal/mol.
For GATCATCGGGATGATC ((((((....)))))), in that order: 53.5 °C and -44 kcal/mol.
As for GATCATCGTAATGATC ((((((....)))))), the Tm in data set [1] was 48.5 °C. For the same sequence, the folding enthalpy in data set [2] is -39.5 kcal/mol.
For GATCATCGTATGATC ((((((...)))))), in that order: 48.5 °C and -32.8 kcal/mol.
On to GATCATCGTGATGATC ((((((....)))))), for which the Tm in data set [1] is 57.8 °C. Besides, the folding enthalpy in data set [2] was -38.4 kcal/mol.
For the sequence GATCATCTAGATGATC ((((((....)))))), the Tm in data set [1] is 52.7 °C. In data set [2], the folding enthalpy is -43.8 kcal/mol.
Taken in the same sequence, the figures for GATCATCTGCATGATC ((((((....)))))) were 46.2 °C and -36 kcal/mol.
Regarding GATCATGAAATGATC ((((((...)))))), the Tm in data set [1] was found to be 58.9 °C. For the same sequence, in data set [2], the folding enthalpy was -40.9 kcal/mol.
Taken in the same sequence, the figures for GATCATGACATGATC ((((((...)))))) were 49.7 °C and -40.3 kcal/mol.
GATCATGACGATGATC ((((((....)))))): the Tm in data set [1] turned out to be 50.8 °C. Moreover, in data set [2], the folding enthalpy was -40.3 kcal/mol.
In the case of GATCATGCCATGATC ((((((...)))))), in data set [1], the Tm turned out to be 50.9 °C. For the same sequence, the folding enthalpy in data set [2] is -40 kcal/mol.
For GATCATGGACATGATC ((((((....)))))), in that order: 54.3 °C and -40.7 kcal/mol.
For GATCATGGATATGATC ((((((....)))))), in that order: 54.1 °C and -37.9 kcal/mol.
Regarding GATCATGGCAATGATC ((((((....)))))), the Tm in data set [1] was determined as 56.7 °C. In addition, the folding enthalpy in data set [2] was -41.9 kcal/mol.
Taken in the same sequence, the figures for GATCATGGGATGATC ((((((...)))))) were 44.6 °C and -30.7 kcal/mol.
For GATCATGGTAATGATC ((((((....)))))), the Tm in data set [1] is 56.2 °C. Also, the folding enthalpy in data set [2] is -41.1 kcal/mol.
For GATCATGTAGATGATC ((((((....)))))), in that order: 51 °C and -38.9 kcal/mol.
